From ChEMBL document CHEMBL2413065, “Design and synthesis of bicyclic heterocycles as potent γ-secretase modulators” (Bioorg Med Chem Lett, 2013)
Each block holds one compound with its values, some of them ahead of it. The source made the active and inactive calls. The rule behind the calls is not given here.

Experiments:
[1] = Drug level in mouse brain at 30 mg/kg, po after 4 hrs; format: ADME, organism-based; design: dose 30 mg/kg, route oral; details: read-out: Drug uptake
In short: (§1)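 Mice received 30 mg/kg orally. Plasma and brain were sampled at 4 h and analysed for compound by a qualified research LC-MS/MS method. The brain/plasma ratio was calculated from the two concentrations.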

Gamma-secretase [2] = test: Modulation of gamma-secretase (unknown origin) assessed as reduction of amyloid beta 42 level; format: protein-complex assay, Homo sapiens
[3] = Fraction unbound in rat brain; format: ADME, tissue-based
In short: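 Unbound fraction in rat brain tissue, expressed as %.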

[4] = Fraction unbound in human plasma; format: ADME, cell-free
In short: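 Unbound fraction in human plasma, determined as binding to human plasma proteins.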

hERG (KCNH2) = hERG (KCNH2) (Homo sapiens, UniProt Q12809); test: Inhibition of human ERG at 3 uM by Patch-Xpress assay
Cytochrome P450 3A4 = Cytochrome P450 3A4 (Homo sapiens, UniProt P08684); test: Inhibition of CYP3A4 (unknown origin)
Mus musculus [5] = test: Effect in mouse assessed as increase of amyloid beta 38 level at 30 mg/kg, po after 4 hrs by ELISA
Mus musculus [6] = test: Antialzheimer activity in mouse assessed as reduction of total amyloid beta level at 30 mg/kg, po after 4 hrs by ELISA; format: functional
In short: (§2)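 Mice dosed orally at 30 mg/kg, n = 6. Brain Aβ peptides were measured by ELISA 4 h after dosing. Values are given as % change versus untreated animals.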

Cytochrome P450 1A2 = molecular target: T1, Cytochrome P450 1A2 (Homo sapiens, UniProt P05177); test: Inhibition of CYP1A2 (unknown origin)
T1 sequence (P05177 whole entry): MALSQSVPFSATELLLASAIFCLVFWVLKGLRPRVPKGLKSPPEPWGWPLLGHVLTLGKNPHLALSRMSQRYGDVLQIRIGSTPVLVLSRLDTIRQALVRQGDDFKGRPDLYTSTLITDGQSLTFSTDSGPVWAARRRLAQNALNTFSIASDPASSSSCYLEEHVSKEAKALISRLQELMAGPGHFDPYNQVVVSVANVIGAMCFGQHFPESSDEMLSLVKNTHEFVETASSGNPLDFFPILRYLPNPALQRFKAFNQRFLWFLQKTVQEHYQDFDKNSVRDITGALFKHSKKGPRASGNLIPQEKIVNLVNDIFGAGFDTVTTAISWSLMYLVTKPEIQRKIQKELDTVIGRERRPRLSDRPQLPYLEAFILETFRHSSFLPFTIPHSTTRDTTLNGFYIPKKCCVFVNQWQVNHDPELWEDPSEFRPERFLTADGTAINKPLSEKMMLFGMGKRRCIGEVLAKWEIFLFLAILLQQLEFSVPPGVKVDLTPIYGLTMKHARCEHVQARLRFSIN

[7] = Ratio of drug level in brain to plasma in mouse at 30 mg/kg, po after 4 hrs; format: ADME, organism-based; design: dose 30 mg/kg, route oral; details: read-out: BPR; in short: as §1
[8] = Drug metabolism in mouse liver microsomes at 1 uM after 15 mins; format: ADME, Microsome; details: read-out: Drug metabolism
In short: (§3)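 Compound at 1 μM was incubated with human or mouse liver microsomes for 15 min. The value is the % of compound metabolized.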

Mus musculus [9] = test: Antialzheimer activity in mouse assessed as reduction of amyloid beta-42 level at 30 mg/kg, po after 4 hrs by ELISA; format: functional; in short: as §2
[10] = molecular target: Voltage-gated inwardly rectifying potassium channel KCNH2 (Homo sapiens, UniProt Q12809); test: Binding affinity to human ERG
Cytochrome P450 2D6 = Cytochrome P450 2D6 (Homo sapiens, UniProt P10635); test: Inhibition of CYP2D6 (unknown origin)
[11] = Plasma concentration in mouse at 30 mg/kg, po after 4 hrs; format: ADME, organism-based; design: dose 30 mg/kg, route oral; in short: as §1
[12] = Drug metabolism in human liver microsomes at 1 uM after 15 mins; format: ADME, Microsome; details: read-out: Drug metabolism; in short: as §3
Cytochrome P450 2C19 = Cytochrome P450 2C19 (Homo sapiens, UniProt P33261); test: Inhibition of CYP2C19 (unknown origin)
Cytochrome P450 2C9 = Cytochrome P450 2C9 (Homo sapiens, UniProt P11712); test: Inhibition of CYP2C9 (unknown origin)
Canis familiaris [13] = test: Hepatotoxicity in dog assessed as effect on bilirubin and alanine transaminase level at 20 mg/kg, po; format: toxicity, organism-based, Canis lupus familiaris; design: dose 20 mg/kg, route oral; details: in vivo
Canis familiaris [14] = test: Antialzheimer activity in dog assessed as reduction of amyloid beta 42 level in cerebrospinal fluid at 20 mg/kg, po after 8 hrs by ELISA; format: functional; details: Canis lupus familiaris
In short: (§4)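 Dogs received 20 mg/kg orally. CSF Aβ42 and Aβ38 were measured 8 h after dosing and expressed as % change.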

[15] = Plasma concentration in dog at 20 mg/kg, po after 8 hrs; format: ADME, organism-based, Canis lupus familiaris; design: dose 20 mg/kg, route oral
In short: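 Dogs received 20 mg/kg orally. Plasma compound concentration was measured at 8 h and reported in ng/mL and μM.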

Canis familiaris [16] = test: Antialzheimer activity in dog assessed as increase of amyloid beta 38 level in cerebrospinal fluid at 20 mg/kg, po after 8 hrs by ELISA; format: functional, Canis lupus familiaris; in short: as §4
Gamma-secretase [17] = test: Modulation of gamma-secretase (unknown origin); format: protein-complex assay, Homo sapiens

Chain of Voltage-gated inwardly rectifying potassium channel KCNH2 (Q12809 whole entry): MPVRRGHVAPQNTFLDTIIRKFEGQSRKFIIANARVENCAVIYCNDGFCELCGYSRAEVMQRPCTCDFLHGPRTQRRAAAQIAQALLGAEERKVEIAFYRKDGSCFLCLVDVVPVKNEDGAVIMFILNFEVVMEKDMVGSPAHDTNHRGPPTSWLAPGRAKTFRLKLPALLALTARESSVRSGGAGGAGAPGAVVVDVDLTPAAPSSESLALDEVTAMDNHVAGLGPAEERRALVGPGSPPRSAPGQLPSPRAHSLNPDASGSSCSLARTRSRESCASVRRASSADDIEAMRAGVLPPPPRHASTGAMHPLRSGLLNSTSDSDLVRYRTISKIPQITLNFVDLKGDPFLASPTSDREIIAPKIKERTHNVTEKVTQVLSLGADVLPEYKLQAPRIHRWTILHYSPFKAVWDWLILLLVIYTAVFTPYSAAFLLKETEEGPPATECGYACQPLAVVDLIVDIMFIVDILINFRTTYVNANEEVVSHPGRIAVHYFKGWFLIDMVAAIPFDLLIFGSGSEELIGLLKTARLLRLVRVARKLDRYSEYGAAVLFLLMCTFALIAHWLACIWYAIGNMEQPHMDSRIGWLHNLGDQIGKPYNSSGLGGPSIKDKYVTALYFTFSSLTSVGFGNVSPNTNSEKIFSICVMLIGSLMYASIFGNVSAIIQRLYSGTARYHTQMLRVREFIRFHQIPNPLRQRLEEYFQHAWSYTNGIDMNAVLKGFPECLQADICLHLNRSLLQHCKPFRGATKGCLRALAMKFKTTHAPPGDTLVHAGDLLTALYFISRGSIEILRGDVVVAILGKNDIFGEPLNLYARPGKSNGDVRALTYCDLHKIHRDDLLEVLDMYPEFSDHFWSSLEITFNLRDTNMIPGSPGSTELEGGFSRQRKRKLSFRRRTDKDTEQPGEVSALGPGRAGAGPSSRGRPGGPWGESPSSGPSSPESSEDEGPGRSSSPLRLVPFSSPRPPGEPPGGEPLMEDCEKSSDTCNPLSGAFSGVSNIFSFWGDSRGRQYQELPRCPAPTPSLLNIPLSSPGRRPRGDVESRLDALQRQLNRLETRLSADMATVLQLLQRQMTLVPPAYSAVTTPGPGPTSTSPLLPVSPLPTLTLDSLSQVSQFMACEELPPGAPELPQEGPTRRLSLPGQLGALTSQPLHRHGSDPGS
Chain of hERG (KCNH2) (Q12809 whole entry): as above
Chain of Cytochrome P450 2D6 (P10635 whole entry): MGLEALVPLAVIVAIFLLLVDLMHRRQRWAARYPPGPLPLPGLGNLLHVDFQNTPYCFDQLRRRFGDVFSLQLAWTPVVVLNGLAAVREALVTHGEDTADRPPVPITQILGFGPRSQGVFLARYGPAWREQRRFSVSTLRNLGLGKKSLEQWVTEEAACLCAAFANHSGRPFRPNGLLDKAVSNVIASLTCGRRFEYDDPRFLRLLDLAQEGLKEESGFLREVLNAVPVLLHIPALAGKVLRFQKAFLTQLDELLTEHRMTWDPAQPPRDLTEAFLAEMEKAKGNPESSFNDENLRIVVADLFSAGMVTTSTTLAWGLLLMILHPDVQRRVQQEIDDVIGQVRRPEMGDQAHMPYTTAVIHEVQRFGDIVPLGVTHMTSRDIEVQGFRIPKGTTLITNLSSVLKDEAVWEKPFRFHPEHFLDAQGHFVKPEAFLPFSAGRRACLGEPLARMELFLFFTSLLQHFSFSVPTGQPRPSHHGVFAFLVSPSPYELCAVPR
Chain of Cytochrome P450 2C19 (P33261 whole entry): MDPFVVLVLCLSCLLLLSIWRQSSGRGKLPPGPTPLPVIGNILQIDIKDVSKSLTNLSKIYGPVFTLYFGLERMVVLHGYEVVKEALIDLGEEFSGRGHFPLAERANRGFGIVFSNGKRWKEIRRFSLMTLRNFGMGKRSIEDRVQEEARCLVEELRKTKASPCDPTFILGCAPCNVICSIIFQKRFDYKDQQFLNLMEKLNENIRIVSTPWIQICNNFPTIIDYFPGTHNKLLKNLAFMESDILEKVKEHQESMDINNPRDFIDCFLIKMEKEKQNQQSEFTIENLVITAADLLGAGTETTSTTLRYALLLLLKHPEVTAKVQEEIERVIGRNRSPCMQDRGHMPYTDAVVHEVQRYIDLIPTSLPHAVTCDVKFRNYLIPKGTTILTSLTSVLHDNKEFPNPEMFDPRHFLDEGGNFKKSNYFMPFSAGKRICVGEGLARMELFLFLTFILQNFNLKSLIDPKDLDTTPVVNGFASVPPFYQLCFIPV
Chain of Cytochrome P450 3A4 (P08684 whole entry): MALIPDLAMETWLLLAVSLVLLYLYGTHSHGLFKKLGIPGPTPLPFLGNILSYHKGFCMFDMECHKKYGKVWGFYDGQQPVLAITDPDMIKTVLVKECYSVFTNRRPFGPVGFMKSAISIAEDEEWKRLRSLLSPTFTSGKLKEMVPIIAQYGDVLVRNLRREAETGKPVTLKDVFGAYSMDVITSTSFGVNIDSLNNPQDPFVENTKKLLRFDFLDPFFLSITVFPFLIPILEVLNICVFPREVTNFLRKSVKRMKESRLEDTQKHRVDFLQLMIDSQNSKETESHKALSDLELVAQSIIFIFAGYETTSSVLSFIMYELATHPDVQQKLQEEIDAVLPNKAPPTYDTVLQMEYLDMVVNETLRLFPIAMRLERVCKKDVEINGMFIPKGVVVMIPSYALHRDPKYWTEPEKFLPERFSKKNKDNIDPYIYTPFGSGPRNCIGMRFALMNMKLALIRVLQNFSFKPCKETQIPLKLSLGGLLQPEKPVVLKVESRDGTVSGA
Chain of Cytochrome P450 2C9 (P11712 whole entry): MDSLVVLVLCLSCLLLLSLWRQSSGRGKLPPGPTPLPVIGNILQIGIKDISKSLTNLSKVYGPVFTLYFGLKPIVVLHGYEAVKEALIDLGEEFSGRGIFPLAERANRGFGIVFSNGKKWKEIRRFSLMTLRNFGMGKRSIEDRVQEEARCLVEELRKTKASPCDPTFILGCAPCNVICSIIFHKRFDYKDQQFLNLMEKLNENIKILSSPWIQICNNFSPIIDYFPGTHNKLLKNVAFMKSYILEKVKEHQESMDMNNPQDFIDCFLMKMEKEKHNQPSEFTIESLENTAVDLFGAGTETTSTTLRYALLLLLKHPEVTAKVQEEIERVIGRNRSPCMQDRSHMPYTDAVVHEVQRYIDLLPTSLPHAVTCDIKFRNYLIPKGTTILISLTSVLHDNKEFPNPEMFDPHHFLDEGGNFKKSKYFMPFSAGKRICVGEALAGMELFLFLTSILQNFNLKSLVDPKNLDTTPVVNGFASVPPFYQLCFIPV

SMILES: COc1cc(-c2nc(-c3ccc(F)cc3)n(C)n2)ccc1-n1cnc(C)c1
IC50 (Gamma-secretase [2]): 620 nM

SMILES: COc1cc(C(=O)N[C@@H](C)c2ccc(F)cc2)ccc1-n1cnc(C)c1
IC50 (Gamma-secretase [2]): 2600 nM

SMILES: COc1cc(-c2nc3n(n2)CCO[C@H]3c2ccccc2C(F)(F)F)ccc1-n1cnc(C)c1
concentration at 4 h [1]: 3.36 µM
IC50 (Gamma-secretase [2]): 71 nM
inhibition at 3 µM (hERG (KCNH2)): 12%
IC50 (Cytochrome P450 3A4): 1100 nM
Increase % at 30 mg/kg (Mus musculus [5]): 17%
IC50 (Cytochrome P450 1A2): > 10000 nM
Kp at 4 h [7]: 0.93
metabolised at […], 1 µM [8]: 6%
inhibition in vivo at 30 mg/kg (Mus musculus [9]): 22%
IC50 [10]: > 10000 nM
IC50 (Cytochrome P450 2D6): > 10000 nM
concentration at 4 h [11]: 3.6 µM
metabolised at […], 1 µM [12]: 5%
IC50 (Cytochrome P450 2C19): 1520 nM
IC50 (Cytochrome P450 2C9): 8430 nM

SMILES: COc1nc(-c2nc3n(n2)CCC[C@H]3c2ccccc2C(F)(F)F)ccc1-n1cnc(C)c1
concentration at 4 h [1]: 2.8 µM
IC50 (Gamma-secretase [2]): 28 nM
fraction unbound [3]: 0.022
fraction unbound [4]: 0.085
Activity (Canis familiaris [13]): Non-toxic
IC50 (Cytochrome P450 3A4): > 10000 nM
inhibition in vivo at 20 mg/kg (Canis familiaris [14]): 50%
Increase % at 30 mg/kg (Mus musculus [5]): 66%
Kp at 4 h [7]: 0.23
metabolised at […], 1 µM [8]: 6%
inhibition in vivo at 30 mg/kg (Mus musculus [9]): 62%
IC50 (Cytochrome P450 2D6): > 10000 nM
concentration at 4 h [11]: 12.3 µM
metabolised at […], 1 µM [12]: 10%
concentration at 8 h [15]: 19 µM
IC50 (Cytochrome P450 2C19): > 10000 nM
IC50 (Cytochrome P450 2C9): 8510 nM
Activity (Canis familiaris [16]): 28%

SMILES: COc1cc(-c2nnc(-c3ccc(F)cc3)[nH]2)ccc1-n1cnc(C)c1
IC50 (Gamma-secretase [2]): 1290 nM

SMILES: COc1cc(-c2nc(Cc3ccc(F)cc3)n(C)n2)ccc1-n1cnc(C)c1
IC50 (Gamma-secretase [2]): 850 nM

SMILES: COc1cc(C(=O)NCc2cccc(-c3ccccc3)c2)ccc1-n1cnc(C)c1
concentration at 4 h [1]: 2.7 µM
inhibition in vivo at 30 mg/kg (Mus musculus [6]): 3%
IC50 (Gamma-secretase [17]): 158 nM
Kp at 4 h [7]: 0.22
inhibition in vivo at 30 mg/kg (Mus musculus [9]): 12%
concentration at 4 h [11]: 11.9 µM

SMILES: COc1cc(-c2nc(C)n(-c3ccc(F)cc3)n2)ccc1-n1cnc(C)c1
IC50 (Gamma-secretase [2]): 770 nM

SMILES: COc1cc(-c2nc(-c3ccc(F)cc3)nn2C)ccc1-n1cnc(C)c1
IC50 (Gamma-secretase [2]): 5750 nM

Continued, in another order:

concentration at 4 h [1]: 4.8 µM
IC50 (Gamma-secretase [2]): 40 nM
fraction unbound [3]: 0.0092
fraction unbound [4]: 0.027
IC50 (Cytochrome P450 3A4): 6940 nM
IC50 (Cytochrome P450 1A2): > 10000 nM
Kp at 4 h [7]: 0.5
metabolised at […], 1 µM [8]: 9%
IC50 (Cytochrome P450 2D6): > 10000 nM
concentration at 4 h [11]: 9.8 µM
metabolised at […], 1 µM [12]: 41%
IC50 (Cytochrome P450 2C19): 9240 nM
IC50 (Cytochrome P450 2C9): 5660 nM
SMILES: COc1cc(-c2nc3n(n2)CCC[C@H]3c2ccc(F)cc2C)ccc1-n1cnc(C)c1
inhibition at 3 µM (hERG (KCNH2)): 28%
Increase % at 30 mg/kg (Mus musculus [5]): 59%
inhibition (Mus musculus [6]): inactive
inhibition in vivo at 30 mg/kg (Mus musculus [9]): 49%
IC50 [10]: 7900 nM

IC50 (Gamma-secretase [2]): 93 nM
SMILES: COc1cc(-c2nc3n(n2)CCCC3c2ccc(F)cc2C)ccc1-n1cnc(C)c1 (racemic)

concentration at 4 h [1]: 12.7 µM
IC50 (Gamma-secretase [2]): 24 nM
Kp at 4 h [7]: 1.29
metabolised at […], 1 µM [8]: 7%
concentration at 4 h [11]: 9.7 µM
metabolised at […], 1 µM [12]: 13%
SMILES: COc1cc(-c2nc3n(n2)CCC[C@H]3c2ccccc2C(F)(F)F)ccc1-n1cnc(C)c1
inhibition at 3 µM (hERG (KCNH2)): 11%
Increase % at 30 mg/kg (Mus musculus [5]): 44%
inhibition in vivo at 30 mg/kg (Mus musculus [9]): 46%
IC50 [10]: > 10000 nM

IC50 (Gamma-secretase [2]): 220 nM
SMILES: COc1cc(-c2nc3n(n2)CCCC3c2ccc(F)cc2)ccc1-n1cnc(C)c1 (racemic)

IC50 (Gamma-secretase [2]): 447 nM
SMILES: COc1cc(-c2nc3n(n2)CCC[C@@H]3c2ccc(F)cc2C)ccc1-n1cnc(C)c1
IC50 [10]: 794 nM
